Scp1 inh = Scp-1 phosphatase inhibitors, primary screen, biochemical, colorimetric, uHTS; hit rate 0.88% among 340,000; Recombinant Scp1, phosphopeptide, malachite green phosphate absorbance; Carboxy-terminal domain RNA polymerase II polypeptide A small phosphatase 1 (Homo …; inhibition, % at 20 µM;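 active = inhibition above about 50% at 20 µM, limit read from the data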;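 also: plate controls were DMSO wells with enzyme for no effect and wells lacking enzyme for full effect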
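Material – SCP-1 phosphatase catalytic domain, residues 76-261 · Buffer or medium – Acidic Tris acetate buffer with magnesium and detergent · Also added – Phospho 17-mer peptide substrate · Compound – single 20 µM dose, 1% DMSO · Times – 45 min room-temperature reaction, 5 min colour, 30 min stabiliser · Technique – Phosphate-binding colour reagent, absorbance read at 630 nm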
STEP block = STEP phosphatase inhibitors, primary screen, biochemical, fluorescence intensity, uHTS | Tyrosine-protein phosphatase non-receptor type 5 (Homo sapiens), P54829 | recombinant STEP, OMFP fluorogenic substrate | inhibition, % at 20 µM | hit rate 0.25% among 360,000 | AID 588621, 2011;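 active = inhibition at 20 µM, scaled per plate between control wells, above about 37%, limit read from the data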;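 also: 0% = DMSO with enzyme and substrate and 100% = substrate only without enzyme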
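Measure: Control-normalized % inhibition with plate pattern correction | Test system: STEP phosphatase, cell-free reaction | Medium: pH 6.0 Bis-Tris with DTT and Tween 20 | Technique: Fluorescence, 480/540 nm | Times: Reaction 20 min, ambient temperature | Doses: Single compound dose of 20 µM, 1% DMSO final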
DNMT1 block = human DNMT1 methyltransferase inhibitors, primary screen, biochemical, molecular beacon, fluorescence, HinP1I cleavage, uHTS. DNA (cytosine-5)-methyltransferase 1 (Homo sapiens), P26358. inhibition (reported as % activation of signal), % at 10 µM. hit rate 0.83% among 360,000. AID 588458, 2011; in the data active = inhibition above about 50%
Target sequence (P26358 504-1616 limits assumed): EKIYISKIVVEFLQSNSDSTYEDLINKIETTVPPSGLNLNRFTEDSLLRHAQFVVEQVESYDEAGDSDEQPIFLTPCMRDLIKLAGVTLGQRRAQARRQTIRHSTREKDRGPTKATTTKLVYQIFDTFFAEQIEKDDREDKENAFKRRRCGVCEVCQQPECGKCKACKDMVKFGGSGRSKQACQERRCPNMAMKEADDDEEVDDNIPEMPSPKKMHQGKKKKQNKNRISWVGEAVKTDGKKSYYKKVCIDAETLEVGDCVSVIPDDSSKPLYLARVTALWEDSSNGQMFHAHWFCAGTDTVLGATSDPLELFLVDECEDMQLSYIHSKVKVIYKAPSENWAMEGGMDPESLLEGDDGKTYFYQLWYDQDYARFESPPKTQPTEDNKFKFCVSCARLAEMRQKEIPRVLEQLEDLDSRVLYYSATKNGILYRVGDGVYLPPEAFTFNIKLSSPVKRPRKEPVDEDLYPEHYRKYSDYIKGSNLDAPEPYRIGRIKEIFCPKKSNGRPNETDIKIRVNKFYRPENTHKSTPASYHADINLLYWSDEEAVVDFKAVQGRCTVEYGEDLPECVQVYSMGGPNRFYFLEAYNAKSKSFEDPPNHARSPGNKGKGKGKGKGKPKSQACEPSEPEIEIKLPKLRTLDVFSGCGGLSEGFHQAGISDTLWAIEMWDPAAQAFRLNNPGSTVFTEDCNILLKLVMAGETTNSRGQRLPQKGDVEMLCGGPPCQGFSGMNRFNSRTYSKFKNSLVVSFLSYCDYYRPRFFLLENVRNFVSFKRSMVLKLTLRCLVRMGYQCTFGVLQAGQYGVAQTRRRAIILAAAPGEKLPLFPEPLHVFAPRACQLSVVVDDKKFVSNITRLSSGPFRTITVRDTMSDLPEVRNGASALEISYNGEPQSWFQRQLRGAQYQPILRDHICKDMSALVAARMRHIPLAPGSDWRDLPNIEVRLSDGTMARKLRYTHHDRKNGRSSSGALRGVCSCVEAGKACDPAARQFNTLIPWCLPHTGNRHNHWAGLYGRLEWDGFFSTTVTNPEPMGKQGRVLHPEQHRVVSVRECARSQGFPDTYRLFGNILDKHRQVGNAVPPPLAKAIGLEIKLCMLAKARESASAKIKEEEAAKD
LMPTP block = LMPTP phosphatase inhibitors, primary screen, biochemical, fluorescence intensity, uHTS; inhibition, % at 20 µM; recombinant LMPTP-A, OMFP fluorogenic substrate; Low molecular weight phosphotyrosine protein phosphatase (Homo sapiens), P24666; hit rate 0.22% among 360,000;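 active = compounds that cut the enzyme signal by at least half of the control window in the single-dose screen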;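 also: plate controls were DMSO wells with enzyme plus substrate for no effect and substrate without enzyme for full effect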
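test system = LMPTP-A | amount = 0.625 nM LMPTP-A final | reagent = fluorogenic phosphatase substrate OMFP at 400 µM final | incubation = 50 min at room temperature | benchmarks = no-enzyme low control, uninhibited high control | medium = Bis-Tris pH 6.0, DTT, detergent | signal = fluorescence intensity of OMFP turnover product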
SUMO1 PPI mod = modulators of SUMO1 protein-protein interactions, primary screen, biochemical, uHTS; Small ubiquitin-related modifier 1 (Homo sapiens), P63165; SUMO1 binding to a labelled peptide, TR-FRET, 1 h; inhibition, % at 20 µM; hit rate 0.33% among 360,000; in the data active = inhibition above about 37%
Scp1 confirm = Scp-1 phosphatase inhibitors, retest, confirmation, biochemical, colorimetric, single concentration; hit rate 61% among 2,500; recombinant SCP-1 catalytic domain, phosphate release, malachite green absorbance; shares compounds with Scp1 inh; inhibition, % at 20 µM;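 also: plate controls were DMSO with enzyme for no effect and buffer wells lacking enzyme for full effect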
MG interference = colorimetric readout interference by compounds, confirmation, artefact control for Scp-1 inhibitor project, biochemical, single concentration; Colorimetric interference counterscreen, malachite green absorbance 630 nm; shares compounds with Scp1 inh; 2,500 tested, under 10 active; apparent inhibition (interference), % at 20 µM; AID 540313, 2011;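 also: compounds added after enzyme reaction finished so only phosphate colour detection is probed; plate controls were DMSO wells with completed Scp-1 reaction for no effect and substrate wells lacking enzyme for full effect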
Scp1 DSF = Scp-1 binding by thermal shift, confirmation, orthogonal assay for Scp-1 inhibitor project, biophysical, differential scanning fluorimetry; shares compounds with Scp1 inh; thermal shift relative to vanadate control, % at 40 µM; Recombinant SCP1, Sypro Orange thermal shift Tm; hit rate 25% among 1,500; AID 540329, 2011;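 active = substances whose mean melting-temperature shift, as a percentage of the reference inhibitor's shift, reaches about 5.3%, limit read from the data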;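 also: 0% = Tm of DMSO wells and 100% = Tm with sodium orthovanadate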
DNMT1 confirm = DNMT1 methyltransferase inhibitor retest, confirmation, biochemical, molecular beacon, fluorescence, single concentration | shares compounds with DNMT1 block | inhibition, % at 10 µM | DNMT1 molecular beacon HinP1I cleavage | hit rate 8% among 2,300;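 active = average inhibition of at least 30% in the single-concentration confirmation test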
Beacon interf = shows spectral interference in the DNMT1 beacon assay; shares compounds with DNMT1 block; DNMT1 molecular beacon spectral interference counterscreen, fluorescence 485/520; activation (fluorescence interference), % at 10 µM; hit rate 1% among 2,300;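 active = activation of at least 30% at 10 µM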;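 also: DNMT1 catalytic domain with a HinP1I cleavage step and a FAM/dabcyl DNA beacon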
Numbers without * were called inactive. Rows were chosen to be rich in hits. Some 1.8% of all compounds tested hit in one or more screens of this group.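 The calls were made as follows, unless noted: active = inhibition of at least 30% at 20 µM; inactive = the rest.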

Results for O=c1c2ccccc2nc2sc(Nc3ccc(F)cc3)nn12 ?
Scp1 inh: 92*; STEP block: 37; DNMT1 block: 50; LMPTP block: 4; SUMO1 PPI mod: -61; Scp1 confirm: 74*; MG interference: -17; Scp1 DSF: -10; DNMT1 confirm: 2; Beacon interf: -1

Results for CC(CS(=O)(=O)c1ccc2c(c1)NC(=O)CS2)C(=O)NCc1ccccc1Cl (configuration not stated) ?
Scp1 inh: 76*; STEP block: 5; DNMT1 block: 93*; LMPTP block: 2; SUMO1 PPI mod: 90*; Scp1 confirm: 81*; MG interference: 6; Scp1 DSF: 4; DNMT1 confirm: 17; Beacon interf: 4

How did CC(=O)Oc1ccccc1C(=O)C=Cc1cccc([N+](=O)[O-])c1 do in these assays?
Scp1 inh: -16; STEP block: 4; DNMT1 block: 1; LMPTP block: -1; SUMO1 PPI mod: -20

How did Cc1c([N+](=O)[O-])c(C(=O)NC2CCCCC2)nn1C do in these assays?
Scp1 inh: -7; STEP block: 1; DNMT1 block: 1; LMPTP block: 0; SUMO1 PPI mod: 1

Results for Cc1ccc(CSCC(=O)N/N=C/c2ccc(OCC(=O)Nc3ccc(C)cc3)cc2)cc1 ?
Scp1 inh: 112*; STEP block: 11; DNMT1 block: 69*; LMPTP block: 44; SUMO1 PPI mod: 1; Scp1 confirm: 80*; MG interference: -11; Scp1 DSF: -29; DNMT1 confirm: 5; Beacon interf: 4

What do the screens show for `CCN(CC)c1ncnc2c1ncn2[C@H]1CN(Cc2ccc(-c3ccccc3)cc2)C[C@@H](CO)O1`?
STEP block: 2; DNMT1 block: 0; LMPTP block: 2; SUMO1 PPI mod: 4

Results for O=c1[nH]n2c(=O)c3c([nH]c2c1N=Nc1cccc(Cl)c1)CCC3 ?
Scp1 inh: 78*; STEP block: 14; DNMT1 block: 94*; LMPTP block: 46; SUMO1 PPI mod: 8; Scp1 confirm: 59*; MG interference: -16; Scp1 DSF: 27*; DNMT1 confirm: 5; Beacon interf: -1

What do the screens show for `C#CCSc1nsc(SCC#C)c1C#N`?
Scp1 inh: 80*; STEP block: 14; DNMT1 block: 77*; LMPTP block: 26; SUMO1 PPI mod: 11; Scp1 confirm: 66*; MG interference: -16; Scp1 DSF: 1; DNMT1 confirm: 16; Beacon interf: 2

How did N#C/C(=C\c1coc2ccccc2c1=O)C(N)=S do in these assays?
Scp1 inh: -7; STEP block: 4; DNMT1 block: -1; LMPTP block: 1; SUMO1 PPI mod: -9

How did CN(Cc1ccccc1)C(=O)COC(=O)CCC(=O)c1ccc(Cl)cc1 do in these assays?
Scp1 inh: 3; STEP block: -1; DNMT1 block: 2; LMPTP block: 0; SUMO1 PPI mod: 4

What do the screens show for `COc1ccccc1-c1sc2ccccc2c1-c1ccc2c(c1)OCO2`?
Scp1 inh: -9; STEP block: 2; DNMT1 block: -8; LMPTP block: 3; SUMO1 PPI mod: 1

What do the screens show for `O=c1cc(CSc2nnc(-c3cccs3)n2Cc2ccccc2)nc2sc3ccccc3n12`?
Scp1 inh: 75*; STEP block: 5; DNMT1 block: 96*; LMPTP block: 25; SUMO1 PPI mod: 4; Scp1 confirm: 68*; MG interference: -6; Scp1 DSF: -24; DNMT1 confirm: 1; Beacon interf: 0

What do the screens show for `COc1ccc(N=C2NC(=O)/C(=C\c3ccco3)S2)cc1`?
Scp1 inh: 89*; STEP block: 6; DNMT1 block: 70*; LMPTP block: 40; SUMO1 PPI mod: -10; Scp1 confirm: 52*; MG interference: -12; Scp1 DSF: 2; DNMT1 confirm: 8; Beacon interf: 30

Results for COC(=O)/C=c1/sc2nc3ccccc3n2c1=O ?
Scp1 inh: -6; STEP block: 14; DNMT1 block: 1; LMPTP block: 1; SUMO1 PPI mod: -7

How did CN(CC(=O)Nc1c(Cl)cccc1Cl)C(=O)c1cccc(-n2cccc2)c1 do in these assays?
Scp1 inh: 84*; STEP block: 1; DNMT1 block: 69*; LMPTP block: 10; SUMO1 PPI mod: 18; Scp1 confirm: 48*; MG interference: -27; Scp1 DSF: 1; DNMT1 confirm: -1; Beacon interf: 1

Results for CN(CC(=O)NC(=O)NCc1ccco1)Cc1nc2ccccc2c(=O)[nH]1 ?
Scp1 inh: 86*; STEP block: 0; DNMT1 block: 70*; LMPTP block: 0; SUMO1 PPI mod: 3; Scp1 confirm: 73*; MG interference: -7; Scp1 DSF: -4; DNMT1 confirm: 4; Beacon interf: 2

What do the screens show for `O=C(COc1ccccc1)NCC(=O)N/N=C/C=C/c1ccccc1`?
Scp1 inh: -7; STEP block: -5; DNMT1 block: -1; LMPTP block: -2; SUMO1 PPI mod: 0

Results for CCOc1ccc(CCN2C(=O)C(=O)N([C@@H](Cc3ccccc3)CN3CCC[C@H]3CN3C(=O)C(=O)NC[C@@H]3Cc3ccccc3)C[C@@H]2Cc2ccc(O)cc2)cc1 ?
LMPTP block: 17; SUMO1 PPI mod: 7

Assay outcomes from PubChem.
